Assay [1] has as its system Rattus norvegicus. Put plainly: Effective intraperitoneal dose in vivo in rat after 15 mins to induce lower lip retraction. The assay is classed as functional. The settings on record: ip, 0.25 h. The essentials:
(§1)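 Observed in 10 min windows centred 15 and 60 min post-dose, 10 s each minute, scoring lower lip retraction present or absent (0–10).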

Assay [2] concerns Rattus norvegicus. Put plainly: Induction of lower lip retraction in rat 60 min after administration, effective peroral dose determined in vivo. The assay is classed as functional. The settings on record: po, 1 h. Put shortly:
as §1

Assay [3] deals with T1, 5-hydroxytryptamine receptor 1A (Homo sapiens, UniProt P08908).
T1 sequence (P08908 whole entry): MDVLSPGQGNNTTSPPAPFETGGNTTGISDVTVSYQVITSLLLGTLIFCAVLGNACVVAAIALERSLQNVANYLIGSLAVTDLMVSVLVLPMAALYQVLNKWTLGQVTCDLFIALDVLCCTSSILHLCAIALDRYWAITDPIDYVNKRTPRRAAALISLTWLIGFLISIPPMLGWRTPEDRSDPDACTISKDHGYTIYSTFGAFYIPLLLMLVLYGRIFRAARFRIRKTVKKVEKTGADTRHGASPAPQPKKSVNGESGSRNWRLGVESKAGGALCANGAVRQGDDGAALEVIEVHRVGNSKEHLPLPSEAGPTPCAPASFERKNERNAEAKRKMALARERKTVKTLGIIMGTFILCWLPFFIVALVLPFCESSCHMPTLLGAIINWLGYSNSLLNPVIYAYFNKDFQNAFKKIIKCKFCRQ
Put plainly: In vitro effective concentration required to inhibit forskolin-stimulated cAMP levels in HA7 cells expressing human 5-HT1A receptor. The class given is functional, cell-based. The essentials:
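HeLa HA7 cells stably expressing human 5-HT1A, at 80–90% confluency, antibiotic-free for 24 h. Preincubated 10 min at RT in DMEM/10 mM Hepes, then drug at 0.1 nM–100 µM with 100 µM forskolin and 100 µM IBMX for 10 min at RT. Stopped with 0.1 N HCl; cAMP by radioimmunoassay as % of forskolin control; pEC50.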

Assay [4] deals with T2, 5-hydroxytryptamine receptor 1A (Rattus norvegicus, UniProt P19327).
T2 sequence (P19327 whole entry): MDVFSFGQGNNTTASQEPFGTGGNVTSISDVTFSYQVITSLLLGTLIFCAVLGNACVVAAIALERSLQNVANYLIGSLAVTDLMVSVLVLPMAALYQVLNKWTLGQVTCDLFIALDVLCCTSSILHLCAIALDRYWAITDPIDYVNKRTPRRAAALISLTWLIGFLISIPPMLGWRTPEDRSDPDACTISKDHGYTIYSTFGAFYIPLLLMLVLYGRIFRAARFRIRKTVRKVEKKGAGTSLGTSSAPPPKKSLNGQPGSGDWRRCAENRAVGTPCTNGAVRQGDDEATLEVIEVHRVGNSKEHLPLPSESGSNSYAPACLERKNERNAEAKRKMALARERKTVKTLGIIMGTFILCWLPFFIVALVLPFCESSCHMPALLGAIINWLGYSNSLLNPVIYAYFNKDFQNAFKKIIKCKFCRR
The experiment in a line: Binding affinity towards 5-hydroxytryptamine 1A receptor in rat cortex using [3H]8-OH-DPAT as a radioligand. Put shortly:
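Rat tissue membranes, competition against radioligand at 23 °C. Nonspecific binding: 5-HT for 5-HT1A (30 min), (+)-butaclamol for D2 (60 min), phentolamine for α1 (30 min). Tris HCl 50 mM pH 7.4 buffers. Filtration through glass-fibre filters, then scintillation counting. Run in triplicate; IC50 by nonlinear regression; Ki by Cheng–Prusoff; mean pKi of three determinations.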

As to `CCNc1cccc(CNCC2(F)CCN(C(=O)c3ccc(F)c(Cl)c3)CC2)n1`, the ED50 came to 0.11 mg/kg in the assay with Rattus norvegicus [1] and 0.32 mg/kg with Rattus norvegicus [2]. In assay [3], this molecule showed an EC50 of 13.2 nM. `O=C(c1ccc(Cl)c(Cl)c1)N1CCC(CNCc2cccc(-n3cccn3)n2)CC1`: the response in assay [3] was half-maximal at 30.9 nM (EC50). On the same count and under the same terms, with `O=C(c1ccc(Cl)c(Cl)c1)N1CCC(CNCc2cccc(-c3cnco3)n2)CC1` the figure was 2 nM.

`N#CC1(CNCc2cccc(-n3cccn3)n2)CCN(C(=O)c2ccc(Cl)c(Cl)c2)CC1` showed a Ki in assay [4] of 6.92 nM. In assay [3], this molecule had an EC50 of 162 nM. Regarding `O=C(c1ccc(Cl)c(Cl)c1)N1CCC(CNCc2cccc(N3CCC3)n2)CC1`, the midpoint of the response in assay [3], the EC50, lay at 7.08 nM.

Consider `O=C(c1ccc(Cl)c(Cl)c1)N1CCC(CNCc2cccc(-c3ccco3)n2)CC1`, for which a half-maximal effect in assay [3] (EC50) was put at 5.25 nM. The same measure, in the same setting: with `O=C(c1ccc(Cl)c(Cl)c1)N1CCC(CNCc2cccc(-c3cccs3)n2)CC1` the figure was 5.75 nM.

The molecule `O=C(c1ccc(Cl)c(Cl)c1)N1CCC(CNCc2ncccc2F)CC1` gave a Ki in assay [4] of 15.1 nM.

As for `CN(C)c1cccc(CNCC2CCN(C(=O)c3ccc(Cl)c(Cl)c3)CC2)n1`, the EC50 in assay [3] was 20.4 nM. `O=C(c1ccc(Cl)c(Cl)c1)N1CC=C(CNCc2cccc(-n3cccn3)n2)CC1` showed a Ki in assay [4] of 6.03 nM. Further, the EC50 in assay [3] was 269 nM. As to `CCc1ccc(CNCC2(F)CCN(C(=O)c3ccc(F)c(Cl)c3)CC2)nc1`, the ED50 in the assay on Rattus norvegicus [1] was 1.3 mg/kg; in the assay with Rattus norvegicus [2], 1.8 mg/kg. Further, in assay [4], the Ki was 8.91 nM. Further, the response in assay [3] was half-maximal at 407 nM (EC50). In turn, `CC(C)c1ccc(CNCC2(F)CCN(C(=O)c3ccc(F)c(Cl)c3)CC2)nc1` gave a Ki in assay [4] of 35.5 nM.

For `COC1(CNCc2cccc(-n3cccn3)n2)CCN(C(=O)c2ccc(Cl)c(Cl)c2)CC1`, in assay [4], the affinity corresponds to a Ki of 30.2 nM. As to `O=C(c1ccc(Cl)c(Cl)c1)N1CCC(O)(CNCc2cccc(-n3cccn3)n2)CC1`, in assay [4], the inhibition constant (Ki) is 1.62 nM. The molecule further showed a concentration giving a half-maximal response (EC50) in assay [3] of 39.8 nM.

Molecule `CNc1cccc(CNCC2CCN(C(=O)c3ccc(Cl)c(Cl)c3)CC2)n1` showed an EC50 in assay [3] of 21.9 nM. Take `CCN(CC)c1nc(CNCC2(F)CCN(C(=O)c3ccc(F)c(Cl)c3)CC2)ccc1C`: the ED50 was determined as 0.32 mg/kg with Rattus norvegicus [1] and 0.11 mg/kg in the assay with Rattus norvegicus [2]. In assay [4], this molecule had a Ki of 1.38 nM. Besides, the EC50 in assay [3] was 28.8 nM. As to `O=C(c1ccc(Cl)c(Cl)c1)N1CCC(CF)(CNCc2cccc(-n3cccn3)n2)CC1`, the affinity in assay [4], expressed as Ki, was 9.12 nM. The EC50 in assay [3] is 309 nM. As to `O=C(c1ccc(Cl)c(Cl)c1)N1CCC(CNCc2cccc(-c3cc[nH]n3)n2)CC1`, in assay [3], the EC50 was 3.02 nM. Take `CC1(CNCc2cccc(-n3cccn3)n2)CCN(C(=O)c2ccc(Cl)c(Cl)c2)CC1`: the Ki in assay [4] was 37.2 nM. As for `CNc1cccc(CNCC2(F)CCN(C(=O)c3ccc(F)c(Cl)c3)CC2)n1`, the ED50 turned out to be 0.11 mg/kg with Rattus norvegicus [1] and 0.32 mg/kg in the assay with Rattus norvegicus [2]. This molecule also gave a half-maximal effective concentration (EC50) in assay [3] of 12.6 nM. For `Cc1ccc(CNCC2(F)CCN(C(=O)c3ccc(F)c(Cl)c3)CC2)nc1N(C)C` the same measures were 0.04 mg/kg, 0.08 mg/kg and 3.72 nM. With `O=C(c1ccc(Cl)c(Cl)c1)N1CCC(CNCc2cccc(-c3nccs3)n2)CC1`, a half-maximal response in assay [3] (EC50) required 5.01 nM. Consider `O=C(c1ccc(F)c(Cl)c1)N1CCC(F)(CNCc2cccc(-c3cc[nH]n3)n2)CC1`, for which the ED50 in the assay with Rattus norvegicus [1] and in the assay with Rattus norvegicus [2] was 0.32 mg/kg throughout. Further, in assay [3], the EC50 was 0.724 nM. As for `O=C(c1ccc(Cl)c(Cl)c1)N1CCC(F)(CNCc2ccccn2)CC1`, the 50% effect level in the assay with Rattus norvegicus [1] (ED50) was put at a dose of 0.11 mg/kg. In assay [4], this molecule showed a Ki of 5.13 nM. Consider `CCNc1nc(CNCC2(F)CCN(C(=O)c3ccc(F)c(Cl)c3)CC2)ccc1C`, for which the ED50 in the assay on Rattus norvegicus [1] amounted to 0.08 mg/kg; in the assay on Rattus norvegicus [2], 0.45 mg/kg. This molecule also gave a Ki in assay [4] of 0.148 nM. This molecule gave an EC50 in assay [3] of 8.32 nM. Regarding `Cc1ccc(CNCC2(F)CCN(C(=O)c3ccc(Cl)c(Cl)c3)CC2)nc1`, the ED50 in the assay on Rattus norvegicus [2] worked out at 0.62 mg/kg. For the same molecule, in assay [3], a half-maximal effect (EC50) was put at 20.9 nM. As to `Cc1ccc(CNCC2(F)CCN(C(=O)c3ccc(F)c(Cl)c3)CC2)nc1` [BEFIRADOL], the ED50 was found to be 0.08 mg/kg in the assay on Rattus norvegicus [1] and 0.11 mg/kg in the assay with Rattus norvegicus [2].

The values above are taken from ChEMBL document CHEMBL1132173, “Novel derivatives of 2-pyridinemethylamine as selective, potent, and orally active agonists at 5-HT1A receptors” (J Med Chem, 1999).
